Experimental findings from ChEMBL document CHEMBL4390662, “Design, synthesis and biological evaluation of novel α-acyloxy carboxamides via Passerini reaction as caspase 3/7 activators” (Eur J Med Chem, 2019) are described below.

In brackets after ≈: the same amount, converted by molar mass. Activity calls are given as the source filed them.

One series has as its system WI-38. The series is described as follows: Cytotoxicity against human WI38 cells assessed as cell growth inhibition incubated for 72 hrs by MTT assay. The class given is cell-based. The conditions noted are these: for IC50: Homo sapiens, WI-38, 72 h; for EC100: human, wi-38, 72 h. The method, boiled down: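 Wi-38 fibroblasts grown in DMEM with 10% FBS and seeded at 5×10^3 per well. Attachment 24 h, then serial concentrations for 72 h at 37°C, 5% CO2. MTT stock (5 mg/mL) added for 3 h at 37°C, DMSO solubilization, absorbance at 570 nm. IC50 estimated.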
On the technique in general: Tetrazolium assays rely on reduction of a dye to a coloured formazan, in cell work by metabolically active cells.

The subject of series [1] is MCF7. Put plainly: Cytotoxicity against human MCF7 cells assessed as cell growth inhibition incubated for 72 hrs by MTT assay. The settings on record: MCF7, 72 h. The class given is functional, cell-based. The method, boiled down: (§1)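 Cells grown in RPMI-1640 with 10% FBS and seeded at 5×10^3 per well. After 24 h, serial concentrations given for 72 h at 37°C, 5% CO2. Then 5 mg/mL MTT stock added for 3 h, formazan dissolved in DMSO, A570 read. IC50 calculated from the curves.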

Another series relates to NFS-60. Put plainly: Cytotoxicity against mouse NFS60 cells assessed as cell growth inhibition incubated for 72 hrs by MTT assay. The settings on record: NFS-60, 72 h. The class given is functional, cell-based. The method in brief:
as §1

The next series concerns HepG2. The series is described as follows: Cytotoxicity against human HepG2 cells assessed as cell growth inhibition incubated for 72 hrs by MTT assay. The class given is functional, cell-based. The conditions noted are these: HepG2, 72 h. The method in brief: as §1
The subject of series [2] is MCF7. The series is described as follows: Potency index, ratio of doxorubicin IC50 to test compound IC50 against human MCF7 cells. The class given is functional.
A short description of series [3]: Selectivity index, ratio of IC50 for human WI38 cells to IC50 for human MCF7 cells. The class given is toxicity. The conditions noted are these: WI38 cells versus MCF7 cells, read-out: Ratio IC50. The method, boiled down:
(§2)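 SI calculated as IC50 on normal Wi-38 fibroblasts divided by IC50 on the cancer cell line. Both came from 72 h MTT assays.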

Series [4] can be described thus: Selectivity index, ratio of IC50 for human WI38 cells to IC50 for mouse NFS60 cells. The method in brief:
as §2

A short description of series [5]: Selectivity index, ratio of IC50 for human WI38 cells to IC50 for human HepG2 cells. The class given is toxicity. The settings on record: WI38 cells versus HepG2 cells, read-out: Ratio IC50. The method in brief:
as §2

In series [6] the test system is Staphylococcus aureus. Put plainly: Antimicrobial activity against Staphylococcus aureus ATCC 25923 incubated for 24 hrs by microdilution assay. The class given is functional. The method in brief: (§3)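 Two-fold serial dilutions of test solutions made in Mueller Hinton broth and inoculated. Incubated at 37°C for 24 h. MIC taken as the lowest concentration with no growth. Ciprofloxacin is the antibacterial reference, fluconazole the antifungal one, and DMSO the blank.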

Series [7] has as its system Escherichia coli. Put plainly: Antimicrobial activity against Escherichia coli ATCC 25922 incubated for 24 hrs by microdilution assay. The class given is functional. The method, boiled down:
as §3

Series [8] has as its system Candida albicans. Put plainly: Antimicrobial activity against Candida albicans ATCC 90028 incubated for 24 hrs by microdilution assay. The class given is functional. The method in brief: as §3
In series [9] the test system is Staphylococcus aureus. Put plainly: Antimicrobial activity against Staphylococcus aureus ATCC 25923 incubated for 24 hrs by agar well diffusion assay. The class given is functional. The method, boiled down:
(§4)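 Nutrient agar spread with 100 µL inoculum: bacteria at 1×10^8 CFU/mL, fungi at 1×10^6 CFU/mL. 10 mm wells loaded with 100 µL of compound in DMSO (final 1 mg/mL). Bacteria incubated 24 h at 37 °C, fungi 48 h at 28 °C. Inhibition zones measured in mm. Ciprofloxacin and fluconazole standards at 1 mg/mL, DMSO negative control.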
For orientation: Agar diffusion results depend on both activity and mobility in agar.

In another series the test system is Enterococcus faecalis. The series is described as follows: Antimicrobial activity against Enterococcus faecalis ATCC 29212 incubated for 24 hrs by agar well diffusion assay. The class given is functional. The method, boiled down:
as §4

A further series deals with Pseudomonas aeruginosa. The series is described as follows: Antimicrobial activity against Pseudomonas aeruginosa ATCC 27853 incubated for 24 hrs by agar well diffusion assay. The class given is functional. The method, boiled down:
as §4

The subject of series [10] is Escherichia coli. The series is described as follows: Antimicrobial activity against Escherichia coli ATCC 25922 incubated for 24 hrs by agar well diffusion assay. The class given is functional. The method in brief:
as §4

Series [11] has as its system Candida albicans. Put plainly: Antimicrobial activity against Candida albicans ATCC 90028 incubated for 48 hrs by agar well diffusion assay. The class given is functional. The method in brief: as §4

As for `O=C1OC2(CCCCC2)C(=O)N1c1ccc([N+](=O)[O-])cc1`, the IC50 with WI-38 was 0.035 µM; in the series with MCF7 [1] it was 0.0065 µM; in the series on NFS-60, 0.00898 µM; in the series on HepG2, 0.0094 µM. Also, the EC100 with WI-38 is 0.006 µM. Further, the results for the “Ratio IC50” value (in the series on MCF7 [2]; in series [4]) were 2 - 4 and 3.897, respectively. Moreover, the results for the selectivity ratio in series [3] and in series [5] were 5.38 and 3.72, respectively. The MIC result in the series on Staphylococcus aureus [6] and with Candida albicans [8] was “inactive” throughout. Besides, in the series on Escherichia coli [7] (ATCC 25922, 24 h), the minimal inhibitory concentration (MIC) is 3530 µM (≈ 1020 µg/mL). In addition, the “diameter of the inhibition zone (DIZ)” value with Staphylococcus aureus [9], with Enterococcus faecalis and in the series with Candida albicans [11] was “inactive” each time. In addition, the “diameter of the inhibition zone (DIZ)” value in the series on Pseudomonas aeruginosa and in the series on Escherichia coli [10] was 15 mm throughout.
Turning to `O=C(Nc1ccc([N+](=O)[O-])cc1)C1(O)CCCCC1`, the IC50 in the series on WI-38 was 1.22 µM; in the series on MCF7 [1] it was 0.664 µM; in the series with NFS-60, 0.716 µM; in the series with HepG2 it was 0.648 µM. Besides, the EC100 in the series on WI-38 was 0.53 µM. Further, the selectivity ratio in [3] turned out to be 1.84; in series [5] it was 1.88. For the same compound, the “Ratio IC50” value in series [4] is 1.705. Also, the MIC entry with Staphylococcus aureus [6] and in the series with Escherichia coli [7] was “inactive” each time. The same compound yielded an MIC against Candida albicans [8] (ATCC 90028, 24 h) of 1040 µM (≈ 275 µg/mL). Also, the “diameter of the inhibition zone (DIZ)” value in the series with Staphylococcus aureus [9], in the series on Enterococcus faecalis and in the series with Pseudomonas aeruginosa was “inactive” in each case. Also, the “diameter of the inhibition zone (DIZ)” value in the series with Escherichia coli [10] is 12 mm; in the series on Candida albicans [11], 15 mm.
As for `CCOC1(Nc2ccc([N+](=O)[O-])cc2)C(=O)c2ccccc2C1=O`, the half-maximal inhibitory concentration (IC50) in the series on WI-38 stood at 0.047 µM; with MCF7 [1] it was 0.0349 µM; in the series on NFS-60, 0.0278 µM; in the series on HepG2 it was 0.0389 µM. Further, the EC100 with WI-38 was 0.0285 µM. Besides, the selectivity ratio in [3] worked out at 1.35; in series [5], 1.21. The “Ratio IC50” value in series [4] is on record as 1.69. Moreover, the MIC in the series with Staphylococcus aureus [6] (ATCC 25923, 24 h) worked out at 1570 µM (≈ 512 µg/mL). Moreover, the MIC result in the series with Escherichia coli [7] and in the series with Candida albicans [8] was “inactive” in each case. In addition, the “diameter of the inhibition zone (DIZ)” value in the series with Staphylococcus aureus [9] was found to be 12 mm; with Enterococcus faecalis, 13 mm; in the series with Pseudomonas aeruginosa, 16 mm. The “diameter of the inhibition zone (DIZ)” value with Escherichia coli [10] and with Candida albicans [11] was “inactive” in each case.
Regarding `O=C(OC1(C(=O)Nc2ccc([N+](=O)[O-])cc2)CCCCC1)c1ccccc1[N+](=O)[O-]`, the IC50 in the series with WI-38 was 0.0346 µM; with MCF7 [1], 0.0147 µM; in the series with NFS-60 it was 0.0188 µM; in the series on HepG2, 0.044 µM. In addition, in the series on WI-38, the EC100 was 0.0067 µM. In addition, the selectivity ratio stood at 2.35 in series [3] and 0.786 in [5]. Also, in [4], the “Ratio IC50” value came to 1.84. Further, the MIC entry in the series on Staphylococcus aureus [6] and in the series with Candida albicans [8] was “inactive” in each case. For the same compound, the MIC in the series with Escherichia coli [7] (ATCC 25922, 24 h) was determined as 2480 µM (≈ 1020 µg/mL). The “diameter of the inhibition zone (DIZ)” value in the series with Staphylococcus aureus [9], in the series on Enterococcus faecalis and with Candida albicans [11] was “inactive” in each case. The “diameter of the inhibition zone (DIZ)” value with Pseudomonas aeruginosa was 14 mm; in the series with Escherichia coli [10], 12 mm.
On to `Cc1ccc(C(=O)OC2(C(=O)Nc3ccc([N+](=O)[O-])cc3)CCCCC2)cc1`, for which the IC50 in the series on WI-38 was 0.032 µM; in the series on MCF7 [1], 0.0098 µM; in the series with NFS-60 it was 0.0454 µM; with HepG2, 0.0612 µM. Besides, the EC100 in the series with WI-38 was 0.0064 µM. The “Ratio IC50” value in the series with MCF7 [2] is recorded as 2 - 4; in series [4], 0.704. In addition, the figures for the selectivity ratio in series [3] and in [5] were 3.27 and 0.522, respectively. Besides, the “diameter of the inhibition zone (DIZ)” value with Staphylococcus aureus [9], in the series on Enterococcus faecalis, in the series on Pseudomonas aeruginosa, in the series with Escherichia coli [10] and in the series on Candida albicans [11] was “inactive” throughout.
For the compound `O=COC1(C(=O)Nc2ccc([N+](=O)[O-])cc2)CCCCC1`, the IC50 came out at 0.0463 µM in the series with WI-38, 0.0354 µM in the series on MCF7 [1], 0.0338 µM in the series on NFS-60 and 0.0341 µM in the series on HepG2. The EC100 in the series with WI-38 was 0.0271 µM. For the same compound, the selectivity ratio was found to be 1.31 in series [3] and 1.36 in series [5]. Further, in series [4], the “Ratio IC50” value came to 1.369. The MIC entry with Staphylococcus aureus [6] and with Candida albicans [8] was “inactive” each time. Also, the MIC against Escherichia coli [7] (ATCC 25922, 24 h) was 3500 µM (≈ 1020 µg/mL). Also, the “diameter of the inhibition zone (DIZ)” value in the series with Staphylococcus aureus [9] and in the series with Candida albicans [11] was “inactive” throughout. Moreover, the “diameter of the inhibition zone (DIZ)” value in the series with Enterococcus faecalis stood at 12 mm; with Pseudomonas aeruginosa, 18 mm; in the series on Escherichia coli [10] it was 15 mm.
With `COC1(Nc2ccc([N+](=O)[O-])cc2)C(=O)c2ccccc2C1=O`, the IC50 in the series with WI-38 was 0.0537 µM; with MCF7 [1], 0.0254 µM; in the series with NFS-60 it was 0.0328 µM; in the series on HepG2, 0.036 µM. Further, in the series with WI-38, the EC100 was 0.043 µM. In addition, the selectivity ratio in [3] came out at 2.11; in series [5] it was 1.49. In series [4], the “Ratio IC50” value was 1.637. Moreover, the MIC entry in the series on Staphylococcus aureus [6] and in the series on Candida albicans [8] was “inactive” each time. In the series with Escherichia coli [7] (ATCC 25922, 24 h), this compound registered an MIC of 3280 µM (≈ 1020 µg/mL). In addition, the “diameter of the inhibition zone (DIZ)” value in the series with Staphylococcus aureus [9], with Enterococcus faecalis and with Candida albicans [11] was “inactive” throughout. In addition, the “diameter of the inhibition zone (DIZ)” value with Pseudomonas aeruginosa and in the series on Escherichia coli [10] was 14 mm in each case.
Turning to `O=C(OC1(C(=O)Nc2ccc([N+](=O)[O-])cc2)CCCCC1)c1ccc(Cl)cc1`, the half-maximal inhibitory concentration (IC50) in the series on WI-38 turned out to be 0.355 µM; in the series with MCF7 [1], 0.015 µM; in the series on NFS-60 it was 0.0103 µM; in the series on HepG2 it was 0.0218 µM. Moreover, the EC100 in the series on WI-38 came out at 0.1128 µM. The selectivity ratio in series [3] was 23.7; in series [5], 16.3. Moreover, the “Ratio IC50” value in series [4] is 34.466. The MIC entry in the series with Staphylococcus aureus [6] and in the series on Candida albicans [8] was “inactive” in each case. For the same compound, the MIC in the series with Escherichia coli [7] (ATCC 25922, 24 h) worked out at 1270 µM (≈ 512 µg/mL). Moreover, the “diameter of the inhibition zone (DIZ)” value in the series on Staphylococcus aureus [9] and in the series with Candida albicans [11] was “inactive” in each case. The “diameter of the inhibition zone (DIZ)” value was determined as 13 mm in the series with Enterococcus faecalis, 16 mm in the series with Pseudomonas aeruginosa and 14 mm in the series with Escherichia coli [10].

As usually defined, the IC50 is the point on the concentration scale where inhibition reaches its midpoint. A word on the MIC: it is the smallest concentration in the dilution series that meets the test's criterion for growth inhibition.
